Reference: ChEMBL document CHEMBL4725444, “Brain Permeable Tafamidis Amide Analogs for Stabilizing TTR and Reducing APP Cleavage” (ACS Med Chem Lett, 2020)
Calls of active or inactive are those of the source. The calls are words filed in the database; no cut-off is given here.

Columns and labels:
N2a695 [1] = assay: Inhibition of amyloid beta 40 production in mouse N2a695 cells at 10 uM incubated for 6 hrs by ELISA relative to control; type: cell-based
Summary of the method: (§1)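 Human APP695-expressing N2a695 cells (4.0 × 10^5–4.5 × 10^5 cells/mL, 90–95% confluent) given 10 μM final compound for 6 h at 37 °C, 5% CO2. Media assayed by human Aβ40/Aβ42 sandwich ELISA (Aβ40 media diluted 5–10×, Aβ42 undiluted); levels compared with DMSO vehicle. At least two experiments in duplicate or triplicate.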

N2a695 [2] = assay: Inhibition of amyloid beta 42 production in mouse N2a695 cells at 10 uM incubated for 6 hrs by ELISA relative to control; type: cell-based; summary of the method: as §1
[3] = Cytotoxicity against mouse N2a695 cells assessed as reduction in cell viability at 10 uM incubated for 24 hrs by MTT assay; type: cell-based; settings: n2a695, 24 h
Summary of the method: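 N2a cells exposed to 10 μM compound for 24 h; viable cell number determined by MTT assay.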

N2a695 [4] = assay: Increase in APP fragmentation in mouse N2a695 cells at 10 uM incubated for 6 hrs by Western blot analysis; type: functional, cell-based
Summary of the method: (§2)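 N2a695 cells (4.0 × 10^5–4.5 × 10^5 cells/mL, 90–95% confluent) treated with 10 μM final compound for 6 h at 37 °C, 5% CO2. Lysates run on SDS-PAGE; membrane fixed with 0.25% glutaraldehyde in PBS, blocked in milk PBST, probed with RU369 (APP C-terminus antibody), HRP secondary, ECL detection; APP-CTF bands quantified versus DMSO control.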

N2a695 [5] = assay: Increase in APP-CTF fragmentation in mouse N2a695 cells at 10 uM incubated for 6 hrs by Western blot analysis; type: functional, cell-based; summary of the method: as §2
N2a695 [6] = assay: Effect on TTR-induced amyloid beta aggregation inhibition in mouse N2a695 cells measured for 4 hrs by fluorescence correlation spectroscopic analysis; type: functional, cell-based
N2a695 [7] = assay: Inhibition of amyloid beta aggregation in mouse N2a695 cells measured for 4 hrs by fluorescence correlation spectroscopic analysis; type: cell-based
[8] = Plasma concentration in 5XFAD mouse at 50 mg/kg, po measured after 15 days by LC-MS/MS analysis; type: ADME, organism-based; settings: time 15 day
Summary of the method: (§3)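 Dosed via drinking water for 15 days (50 mg/kg) in 3-month-old 5xFAD mice, n = 3. Blood and brain tissue collected on day 15; parent amide and its hydrolysis product tafamidis quantified in plasma and brain extracts by LC-MS/MS.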

[9] = Brain concentration in 5XFAD mouse at 50 mg/kg, po measured after 15 days by LC-MS/MS analysis; type: ADME, organism-based; settings: time 15 day, read-out: Ct; summary of the method: as §3
[10] = Metabolic stability in mouse liver microsomes assessed as parent compound remaining after 0.5 hrs by LC-MS/MS analysis relative to control; type: ADME, Microsome; settings: read-out: Stabilty
Summary of the method: (§4)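 Compound at 1 or 10 μM incubated with mouse or human liver microsomes at 25 °C for 30 and 60 min; remaining parent quantified by LC-MS/MS.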

[11] = Metabolic stability in CD1 mouse liver microsomes assessed as parent compound remaining at 10 uM measured after 0.5 hrs by LC-MS/MS analysis relative to control; type: ADME, Microsome; settings: read-out: Stabilty; summary of the method: as §4
[12] = Metabolic stability in CD1 mouse liver microsomes assessed as parent compound remaining at 1 uM measured after 1 hr by LC-MS/MS analysis relative to control; type: ADME, Microsome; settings: read-out: Stabilty; summary of the method: as §4
[13] = Metabolic stability in CD1 mouse liver microsomes assessed as parent compound remaining at 10 uM measured after 1 hr by LC-MS/MS analysis relative to control; type: ADME, Microsome; settings: read-out: Stabilty; summary of the method: as §4
[14] = Metabolic stability in human liver microsomes assessed as parent compound remaining at 1 uM measured after 0.5 hrs by LC-MS/MS analysis relative to control; type: ADME, Microsome; settings: read-out: Stabilty; summary of the method: as §4
[15] = Metabolic stability in human liver microsomes assessed as parent compound remaining at 1 uM measured after 1 hr by LC-MS/MS analysis relative to control; type: ADME, Microsome; settings: read-out: Stabilty; summary of the method: as §4
[16] = biological target: Transthyretin (Homo sapiens) (UniProt P02766); assay: Stabilization of recombinant dual FLAG-tagged wild type TTR (unknown origin) in plasma blood at < 30 uM incubated for 48 hrs by ion exchange chromatographic method; type: cell-free; settings: dose microM <30, time 48.0 hrs
[17] = Inhibition of gamma secretase in mouse N2a695 cells using Sb4 substrate incubated for 3 hrs by ELISA; settings: N2a695, 3 h

SMILES	inhibition (N2a695 [1]) [%]	inhibition (N2a695 [2]) [%]	Activity [3]	Activity (N2a695 [4])	Activity (N2a695 [5])	Activity (N2a695 [6])	inhibition (N2a695 [7])	concentration at 360 h [8] [nM]	concentration at 360 h [9] [ng/g]	remaining at 0.5 h, 1 µM [10] [%]	remaining at 0.5 h, 1 µM [11] [%]	remaining at 1 h, 1 µM [12] [%]	remaining at 1 h, 1 µM [13] [%]	remaining at 0.5 h, 1 µM [14] [%]	remaining at 1 h, 1 µM [15] [%]	Activity [16]	IC50 [17] [µM]	Stability [16]
O=C(NC1CCNCC1)c1ccc2nc(-c3cc(Cl)cc(Cl)c3)oc2c1	30	30	Toxic	Active	Active	–	–	–	–	–	–	–	–	–	–	–	–	–
CN(C)CCNC(=O)c1ccc2nc(-c3ccc(C(F)(F)F)cc3)oc2c1	30	30	–	Active	Active	–	–	–	–	–	–	–	–	–	–	–	–	–
O=C(c1ccc2nc(-c3ccc(C(F)(F)F)cc3)oc2c1)N1CCNCC1	30	30	Toxic	Active	Active	–	–	–	–	–	–	–	–	–	–	–	–	–
O=C(c1ccc2nc(-c3cc(Cl)cc(Cl)c3)oc2c1)N1CCNCC1	30	30	Non-Toxic	Active	Active	inactive	inactive	80	137	15.1	26.7	2.3	1.2	75.4	70.3	Active	–	–
O=C(O)c1ccc2nc(-c3cc(Cl)cc(Cl)c3)oc2c1 [TAFAMIDIS]	–	–	–	inactive	inactive	inactive	inactive	5800	223	–	–	–	–	–	–	Active	> 30	Stable
